Assay outcomes from PubChem.
Hits are enriched below; roughly 1.9% of the tested compounds scored in any of these assays.
H9c2 TAG inh = inhibitors of triacylglycerol accumulation | inhibition, % at 12.5 µM | H9c2 cells, Nile Red lipid (TAG) fluorescence; cells loaded with 200 µM oleic acid | AID 651582 | hit rate 0.66% among 230,000;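 active means pattern-corrected inhibition of lipid staining of at least 50% with the nuclear-stain viability signal not falling by more than 50%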
APJ ag = APJ receptor agonism. P35414. CHO-K1 APJ PathHunter beta-arrestin, luminescence; 0% DMSO wells, 100% apelin. activation, % at 20 µM. hit rate 0.11% among 330,000. AID 2520;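 active means activation more than six SD over the plate average, tested at 20 µM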
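Test system: CHO-K1 APJ beta-arrestin complementation cell line. Amount: cell density 1000 per well. Controls: DMSO negative, 10 nM Apelin-13 positive. Signal: luminescent beta-gal fragment complementation, chemiluminescent substrate. Read-out basis: agonist-driven arrestin binding to APJ. Timing: compound stimulation 90 min at 25 °C, detection 60 min.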
EBI2 block = EBI2 (human) antagonism. EBI2 beta-arrestin recruitment, luminescence, 7a,25-OHC stimulated. inhibition, % at 5 µM. hit rate 0.81% among 360,000. AID 651636; in the data active means inhibition above about 38%;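 further: enzyme fragment complementation signal reports receptor beta-arrestin coupling in cells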
CCR6 antag = blocks CCL20-driven beta-arrestin recruitment at human CCR6; P51684; CHO-K1 CCR6 PathHunter beta-arrestin, luminescence, CCL20-stimulated; inhibition, % at 20 µM; hit rate 0.49% among 340,000;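 active means compounds whose inhibition of the agonist-driven luminescence signal at 20 µM reaches about 50%, limit read from the data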;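 further: cells stimulated with CCL20 at 14 nM final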
Target sequence (P51684 whole entry, looked up): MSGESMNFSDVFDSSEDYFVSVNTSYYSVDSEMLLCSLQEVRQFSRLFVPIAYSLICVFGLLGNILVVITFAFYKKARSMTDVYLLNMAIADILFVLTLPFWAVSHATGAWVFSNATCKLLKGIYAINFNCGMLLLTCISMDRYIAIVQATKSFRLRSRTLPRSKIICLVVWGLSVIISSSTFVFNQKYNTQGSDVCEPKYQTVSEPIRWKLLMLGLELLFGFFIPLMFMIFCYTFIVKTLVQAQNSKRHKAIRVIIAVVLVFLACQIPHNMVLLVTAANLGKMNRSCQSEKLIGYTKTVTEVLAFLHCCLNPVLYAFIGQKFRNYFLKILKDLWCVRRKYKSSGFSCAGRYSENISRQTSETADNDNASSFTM
APJ antagonist = APJ receptor antagonism | P35414 | CHO-K1 APJ beta-arrestin complementation, luminescence | inhibition, % at 20 µM | hit rate 0.32% among 330,000;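 active means inhibition above about 40% at 20 µM, limit read from the data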;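 further: cells challenged with 10 nM apelin-13 agonist together with compound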
CXCR6 inh = inhibitors of human CXCR6 receptor. O00574. CHO-K1 PathHunter CXCR6 beta-arrestin, luminescence. inhibition, % at 20 µM. hit rate 0.36% among 360,000. AID 602244; in the data active means inhibition above about 34%, passing the limit was not always enough;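 further: antagonist mode with CXCL16 agonist at 10 nM final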
TAG conf = triacylglycerol accumulation inhibition, confirmation; inhibition, % at 12.5 µM; hit rate 71% among 990; shares compounds with H9c2 TAG inh; H9c2 lipid accumulation, Nile Red fluorescence; cells loaded with 200 µM oleic acid; AID 651629;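 active means mean inhibition across replicates of 40% or more; inactive means mean inhibition below 40%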
Large screens that a line does not name were inactive (follow-up assays come after a bar, where shown).

CCC(=O)Nc1ccc2ccccc2c1	none (no result: H9c2 TAG inh)
CN(CC(=O)NC(=O)NC1CCCCC1)CC(=O)Nc1ccc(OC(F)(F)F)cc1	none
COC(=O)c1cc(C(=O)N2CCN(c3cccc(Cl)c3)CC2)cc([N+](=O)[O-])c1	H9c2 TAG inh 63 | TAG conf 56
N#Cc1ccc(-c2nc3ccc(Cl)cn3c2Cc2ccsc2)cc1	none (no result: H9c2 TAG inh, APJ ag, CCR6 antag, APJ antagonist)
Cc1ccc2nc(NC(=O)CN(C)S(=O)(=O)c3cccc4nsnc34)sc2c1	H9c2 TAG inh 71 | TAG conf 65
Cc1cc(NC(=O)CSc2nc(-c3cccs3)nc3ccccc23)no1	H9c2 TAG inh 78 | TAG conf 73
Cc1ccc(NC(=O)CSc2nnc(C)c(=O)n2N)cc1Cl	H9c2 TAG inh 51 | TAG conf 44
CCCCNc1c(-c2ccc(OC)c(SC(C)CC)c2)nc2cc(C)ccn12 (centres undefined)	none
Cc1c(C(=O)N2CCN(c3ncccn3)CC2)oc2ccc(F)cc12	none
CCN(CC(=O)Nc1ccc(C(=O)Nc2ccc(OC)cc2)cc1)Cc1nc2ccccc2c(=O)[nH]1	H9c2 TAG inh 55 | TAG conf 50
Cc1ccc(C(=O)NCC(=O)OCc2nnc(-c3ccc([N+](=O)[O-])cc3)o2)s1	none
O=C(CN1C(=O)CSc2ccc(S(=O)(=O)N3CCCCC3)cc21)NCc1ccccc1	none (no result: H9c2 TAG inh)
O=C(N/N=C/c1ccc(Cl)cc1)c1n[nH]c2c1CCCC2	H9c2 TAG inh 59 | TAG conf inactive
O=C(Cn1cc[n+](CC(=O)c2ccccc2)c1)c1ccccc1	none
Cc1ccccc1C(=O)NC1CCN(CC(=O)NC2CCCCC2)CC1	none (no result: H9c2 TAG inh)
NC(Cc1ccc(C(F)(F)F)cc1)c1csc(Nc2ccc(C(=O)NCCCO)cn2)n1 (centres undefined)	H9c2 TAG inh 57 (no result: APJ ag, CCR6 antag, APJ antagonist) | TAG conf inactive
COc1cc(C(=O)NCC(c2cccs2)N2CCOCC2)ccc1OCc1ccc(Cl)cc1 (centres undefined)	none (no result: APJ ag, CCR6 antag, APJ antagonist)
NC(=O)N/N=C/c1c(Sc2nnnn2-c2ccccc2)nc2ccccn2c1=O	H9c2 TAG inh 52 | TAG conf 64
N#Cc1c(N)nc(SCc2ccncc2)c(C#N)c1-c1cccs1	none (no result: H9c2 TAG inh)
CC(C)(C)OC(=O)C[C@H]1C/C=C\C[C@@H](CC(=O)NCCO)C(=O)N[C@H](Cc2ccccc2)COC1=O	none
N=c1c(C(=O)NCc2ccc(F)cc2)cc2c(=O)n3ccccc3nc2n1CC1CCCO1 (centres undefined)	H9c2 TAG inh 51 | TAG conf inactive
C=CCn1c(N)c(C(=O)Nc2ccccc2)c2nc3ccccc3nc21	H9c2 TAG inh 78 | TAG conf 88
CCCCN(C)C(=O)c1ccc(Nc2nc(C(N)Cc3ccc(C(F)(F)F)cc3)cs2)nc1 (centres undefined)	H9c2 TAG inh 56 (no result: APJ ag, CCR6 antag, APJ antagonist) | TAG conf 71
COc1ccc(C(=O)NNC(=O)Cc2ccc(-c3ccccc3)cc2)cc1OC	H9c2 TAG inh 57 | TAG conf inactive
C[C@]12c3[nH]c4ccccc4c3CCN1C(=O)C(CC(=O)NCC13CC4CC(CC(C4)C1)C3)C[C@@H]2C(=O)N1CCCCC1 (some centres undefined)	H9c2 TAG inh 83 | TAG conf 61
CC1Cc2cc(/C(O)=C3/C(=O)C(=O)N(CCCn4ccnc4)C3c3ccc(Br)cc3)ccc2O1 (centres undefined)	none (no result: H9c2 TAG inh)
O=C(c1cc2ccccc2oc1=O)N1CCN(Cc2ccc3c(c2)OCO3)CC1	none
COc1cc(-c2noc(C)c2C#Cc2ccc(N)cc2)cc(OC)c1OC	H9c2 TAG inh 57 | TAG conf 47
